# Results collected from several papers.
# Compare with care: the assays were run in different laboratories.
# RET: Proto-oncogene tyrosine-protein kinase receptor Ret (RET, Homo sapiens, UniProt P07949)
# RET V804M: Proto-oncogene tyrosine-protein kinase receptor Ret (RET, Homo sapiens, UniProt P07949, V804M)
# RET V804L: Proto-oncogene tyrosine-protein kinase receptor Ret (RET, Homo sapiens, UniProt P07949, V804L)
# RET M918T: Proto-oncogene tyrosine-protein kinase receptor Ret (RET, Homo sapiens, UniProt P07949, M918T)
SMILES,target,assay,setting,remaining binding
O=C(Nc1cccnn1)N1CCC(=Cc2cccc(Oc3ccc(C(F)(F)F)cn3)c2)CC1,RET,"cell-free assay, competition with immobilised ligand",1 µM,100%
N[C@H]1CCN(c2nccc(-c3cnn4ncccc34)n2)C1,RET V804M,binding,1 µM,100%
Nc1ncc2c(n1)-c1c([nH]c3ccc(C#CC4CC4)cc13)CCCC2,RET V804L,"binding, competition with immobilised ligand",1 µM,96%
C=CC(=O)N1CCC(C(=O)NCC(=O)N2CCN(c3nc(-c4cnc(N)nc4C(F)F)nc(N4CCOCC4)n3)CC2)CC1,RET V804L,"binding, competition with immobilised ligand",1 µM,100%
c1cnn2ncc(-c3ccnc(N4CCC45COC5)n3)c2c1,RET,binding,1 µM,97%
CC(=O)Nc1c(C(C)=O)c(=O)n(C)c2nc(-c3ccc(Cl)cc3Cl)c(-c3ccc(Cl)cc3)cc12,RET,"cell-free assay, competition with immobilised ligand",1 µM,100%
O=C(NCCCN1CCOCC1)c1ccc(Nc2ncc(Cl)c(-c3ccc(Cl)s3)n2)cc1,RET V804L,"binding, competition with immobilised ligand",1 µM,13%
CO[C@@H](C)c1c(Nc2ccc([C@@H](N(C)C(=O)C3CCS(=O)(=O)CC3)C(F)(F)F)cc2)cnc2cc(Cl)nn12,RET,"cell-free assay, competition with immobilised ligand",1 µM,91%
CC1CCCN1c1nccc(-c2cnn3ncccc23)n1 (stereo not drawn),RET V804L,binding,1 µM,85%
CS(=O)(=O)N1CCCC(NC(=O)[C@H](CCC2CCCCC2)NC(=O)c2ccc(CNc3ncnc4c3nnn4-c3ccccc3)cc2)C1 (stereo partly drawn),RET M918T,"cell-free assay, competition with immobilised ligand",0.1 µM,93%
CNC(=O)[C@@H]1CC[C@@H](n2c(-c3ccc4cnccc4c3)nc3ccc(C(=O)NCc4cccc(C(N)=O)c4)cc32)C1,RET M918T,"binding, competition with immobilised ligand",1 µM,98%
Cc1cnc(Nc2ccc(C(=O)N3CCC(N4CCCC4)CC3)cc2)nc1-c1cc2ccccc2s1,RET V804M,"binding, competition with immobilised ligand",1 µM,25%
CN(C(=O)c1ccccc1)c1cc(N(C)c2ccc3c(c2)CCc2ccc(C(=O)NCCN4CCOCC4)cc2C3=O)ccc1F,RET,"cell-free assay, competition with immobilised ligand",1 µM,95%
C[C@@H]1CN(c2ccc3ncc(-c4ccc5[nH]nc(C6CC6)c5c4)n3n2)C[C@H](C)O1,RET,"binding, competition with immobilised ligand",0.5 µM,61%
CCN1CCN(Cc2ccc(C(=O)Nc3ccc(C)c(Oc4ccc5c(c4)CC(=O)N5)c3)cc2C(F)(F)F)CC1,RET M918T,"binding, competition with immobilised ligand",1 µM,40%
Cc1cnn2ncc(-c3ccnc(N(C)C)n3)c2c1,RET,binding,1 µM,69%
COc1cnc(Nc2cccc(S(N)(=O)=O)c2)nc1N1CCN(c2ccccc2)CC1,RET V804L,"binding, competition with immobilised ligand",1 µM,73%
N#Cc1ccc(Nc2ccc3[nH]c(=O)[nH]c3c2)c(Cl)c1,RET V804M,"cell-free assay, competition with immobilised ligand",1 µM,93%
COc1ccnn2ncc(-c3ccnc(N(C)C)n3)c12,RET M918T,binding,1 µM,100%
O=C(c1ccc(Nc2ncc(Cl)c(-c3ccc(Cl)s3)n2)cc1)N1CCC(N2CCCC2)CC1,RET V804M,"binding, competition with immobilised ligand",1 µM,12%
CN(CCCC(F)(F)F)c1nccc(-c2cnn3ncccc23)n1,RET M918T,binding,1 µM,99%
CCc1ccccc1C(=O)Nc1n[nH]c2c(C)c(F)c(C3C(C#N)=C(C)N(C)C(C)=C3C#N)cc12,RET V804L,"cell-free assay, competition with immobilised ligand",1 µM,25%
CN(C)c1nccc(-c2cnc3ncccn23)n1,RET,binding,1 µM,91%
O=C(Nc1c[nH]nc1C(=O)NC1CCNCC1)c1cc(F)cc(F)c1,RET V804M,"binding, competition with immobilised ligand",1 µM,99%
